Assays:
Rattus norvegicus [1] = experiment: DA2 antagonist activity was tested by its ability to decrease the heart rate in anesthetized rat at 1000 ug/kg; format: functional
Method in brief: (§1)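 Urethane-anaesthetised (900 mg/kg ip) Sprague-Dawley rats received iv cumulative doses via the femoral vein, at 0.48 log10 steps once responses had been stable ≥5 min. Heart rate came from a cardiotachometer triggered by the femoral arterial pulse, as decrease in beats/min. n = 3 rats per compound; mean ± SD.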

Rattus norvegicus [2] = experiment: DA2 antagonist activity was tested by the duration of onset of action of cardiovascular response at 1000 ug/kg; Insufficient sample for statistical treatment; format: functional, Heart
Rattus norvegicus [3] = experiment: DA2 antagonist activity was tested by the duration of onset of action of cardiovascular response at 1000 ug/kg; format: functional, Heart
Method in brief: (§2)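 In anaesthetised Sprague-Dawley rats (urethane 900 mg/kg ip), cumulative iv doses at 0.48 log10 intervals were given via the femoral vein after ≥5 min of stable responses. Duration of hypotension and bradycardia (min) was taken from femoral arterial pressure and pulse-triggered heart rate recordings. Three rats per compound; mean ± SD.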

Rattus norvegicus [4] = experiment: DA2 antagonist activity was tested by its to decrease the heart rate in anesthetized rat at 300 ug/kg; format: functional; method in brief: as §1
Rattus norvegicus [5] = experiment: DA2 antagonist activity was tested by its to decrease the heart rate in anesthetized rat at 1000 ug/kg; format: functional; method in brief: as §1
Rattus norvegicus [6] = experiment: DA2 antagonist activity was tested by the duration of onset of action of cardiovascular response at 3000 ug/kg; format: functional, Heart; method in brief: as §2
Rattus norvegicus [7] = experiment: DA2 antagonist activity was tested by its ability to decrease the arterial pressure in anesthetized rat at 300 ug/kg; format: functional, Artery
Method in brief: (§3)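 Sprague-Dawley rats under urethane anaesthesia (900 mg/kg ip), with a femoral vein cannula for drug. Compound given iv as cumulative doses spaced 0.48 log10 units apart, each after responses had been stable ≥5 min. Mean arterial pressure was recorded from the femoral artery via a transducer, as decrease in mmHg. Three rats per compound; mean ± SD.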

Rattus norvegicus [8] = experiment: DA2 antagonist activity was tested by the duration of onset of action of cardiovascular response at 300 ug/kg; format: functional, Heart; method in brief: as §2
Rattus norvegicus [9] = experiment: DA2 antagonist activity was tested by its to decrease the heart rate in anesthetized rat at 3000 ug/kg; format: functional; method in brief: as §1
Rattus norvegicus [10] = experiment: DA2 antagonist activity was tested by its ability to decrease the arterial pressure in anesthetized rat at 3000 ug/kg; format: functional, Artery; method in brief: as §3
Rattus norvegicus [11] = experiment: DA2 antagonist activity was tested by its ability to decrease the heart rate in anesthetized rat at 10 ug/kg; format: functional; method in brief: as §1
Rattus norvegicus [12] = experiment: DA2 antagonist activity was tested by its ability to decrease the arterial pressure in anesthetized rat at 100 ug/kg; format: functional, Artery; method in brief: as §3
Rattus norvegicus [13] = experiment: DA2 antagonist activity was tested by its ability to decrease the heart rate in anesthetized rat at 30 ug/kg; format: functional; method in brief: as §1
Rattus norvegicus [14] = experiment: DA2 antagonist activity was tested by its ability to decrease the arterial pressure in anesthetized rat at 30 ug/kg; format: functional, Artery; method in brief: as §3
Rattus norvegicus [15] = experiment: DA2 antagonist activity was tested by its ability to decrease the arterial pressure in anesthetized rat at 10 ug/kg; format: functional, Artery; method in brief: as §3
Rattus norvegicus [16] = experiment: DA2 antagonist activity was tested by the duration of onset of action of cardiovascular response at 10 ug/kg; format: functional, Heart; method in brief: as §2
Rattus norvegicus [17] = experiment: DA2 antagonist activity was tested by the duration of onset of action of cardiovascular response at 30 ug/kg; format: functional, Heart; method in brief: as §2
Rattus norvegicus [18] = experiment: DA2 antagonist activity was tested by its ability to decrease the heart rate in anesthetized rat at 100 ug/kg; format: functional; method in brief: as §1
Rattus norvegicus [19] = experiment: DA2 antagonist activity was tested by the duration of onset of action of cardiovascular response at 100 ug/kg; format: functional, Heart; method in brief: as §2
Rattus norvegicus [20] = experiment: DA2 antagonist activity was tested by its ability to decrease the heart rate in anesthetized rat at 300 ug/kg; format: functional; method in brief: as §1
Rattus norvegicus [21] = experiment: DA2 antagonist activity was tested by its ability to decrease the arterial pressure in anesthetized rat at […] ug/kg; format: functional, Artery; method in brief: as §3
Rattus norvegicus [22] = experiment: DA2 antagonist activity was tested by its ability to decrease the heart rate in anesthetized rat at 3000 ug/kg; format: functional; method in brief: as §1

CCCN1CCCC(c2cc(OC)ccc2OC)C1 (single isomer, unassigned; (+))
Decrease in heart rate (Rattus norvegicus [1]): 30 beats min-1 | Duration of action (Rattus norvegicus [2]): 18 min

CCCN1CCCC(c2cc(OC)ccc2OC)C1 (racemic)
Duration of action (Rattus norvegicus [3]): 8 min | Decrease in heart rate (Rattus norvegicus [4]): 17 beats min-1 | Decrease in heart rate (Rattus norvegicus [5]): 35 beats min-1 | Duration of action (Rattus norvegicus [6]): 13 min | Decrease in pressure (Rattus norvegicus [7]): 10 mmHg | Duration of action (Rattus norvegicus [8]): 5 min | Decrease in heart rate (Rattus norvegicus [9]): 45 beats min-1 | Decrease in pressure (Rattus norvegicus [10]): 23 mmHg

CCCN1CCC[C@H](c2cccc(O)c2)C1
Decrease in heart rate (Rattus norvegicus [11]): 13 beats min-1 | Decrease in pressure (Rattus norvegicus [12]): 23 mmHg | Decrease in heart rate (Rattus norvegicus [13]): 37 beats min-1 | Decrease in pressure (Rattus norvegicus [14]): 16 mmHg | Decrease in pressure (Rattus norvegicus [15]): 5 mmHg | Duration of action (Rattus norvegicus [16]): 6 min | Duration of action (Rattus norvegicus [17]): 10 min | Decrease in heart rate (Rattus norvegicus [18]): 44 beats min-1 | Duration of action (Rattus norvegicus [19]): 14 min

CCCN1CCCC(c2cc(OC)ccc2OC)C1 (single isomer, unassigned; (-))
Decrease in heart rate (Rattus norvegicus [20]): 10 beats min-1 | Duration of action (Rattus norvegicus [3]): 5 min | Decrease in pressure (Rattus norvegicus [21]): 27 mmHg | Decrease in heart rate (Rattus norvegicus [1]): 40 beats min-1 | Duration of action (Rattus norvegicus [6]): 10 min | Decrease in pressure (Rattus norvegicus [7]): 15 mmHg | Duration of action (Rattus norvegicus [8]): 2 min | Decrease in heart rate (Rattus norvegicus [22]): 45 beats min-1

Source: ChEMBL document CHEMBL1126770, “2,5-Dimethoxy congeners of (+)-and (-)-3-(3-hydroxyphenyl)-N-n- propylpiperidine” (1993)
